{
  "source": "ChEMBL document CHEMBL4680093",
  "about": "(J Med Chem, 2016)",
  "key": {"[1]": {"assay": "AUC in mouse at 1 mg/kg, iv", "format": "ADME, organism-based", "design": "dose 1 mg/kg", "settings": "in vivo"}, "[2]": {"assay": "Drug level in mouse liver at 10 mg/kg, po measured after 2 hrs post dose", "format": "ADME, organism-based", "settings": "in vivo", "method_in_brief": "(§1)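 C57BL/6 mice given a single oral 10 mg/kg dose in 0.5% methylcellulose plus 1% Tween80. Sacrifice at 2 h post-dose, with collection of brain, liver, adipose and plasma. Compound concentration expressed as nmol/g, along with tissue/plasma ratio.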"}, "[3]": {"assay": "Tmax in dog at 4 mg/kg, po", "format": "ADME, organism-based, Canis lupus familiaris", "settings": "in vivo", "method_in_brief": "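Single-dose PK study. The iv dose was given in 10% hydroxypropyl-β-cyclodextrin and the oral dose in 0.5% methylcellulose/1% Tween80. Mouse and rat received 1 mg/kg iv and 5 mg/kg po. Dog received 0.5 mg/kg iv and 4 mg/kg po. CL, Vss, t1/2, AUC, Cmax, tmax and F were derived.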"}, "[4]": {"system": "Mus musculus", "assay": "Improvement in lipid profile in C57BL/6-Lep^ob (ob/ob) mouse assessed as triglyceride level at 20 mg/kg, po dosed once daily for 25 days co-treated with 300 mg/kg. po QD for 25 days metformin (reference value: 90.9 +/- 5.5 mg/dl)", "settings": "time 25 day"}, "[5]": {"system": "Mus musculus", "assay": "Improvement in lipid profile in C57BL/6-Lep^ob (ob/ob) mouse assessed as LDL cholesterol level at 20 mg/kg, po dosed once daily for 25 days co-treated with 300 mg/kg. po QD for 25 days metformin (reference value: 30.3 +/- 0.8 mg/dl)", "settings": "time 25 day"}, "[6]": {"assay": "Protein binding in mouse plasma", "format": "ADME, cell-free", "settings": "read-out: PPB"}, "[7]": {"organism": "Homo sapiens", "assay": "Selectivity index, ratio of IC50 for human 11beta-HSD2 to IC50 for human 11beta-HSD1"}, "[8]": {"assay": "In-vivo inhibition of 11beta-HSD1 activity in C57BL/6 mouse liver assessed as reduction in cortisone to-cortisol conversion at 10 mg/kg, po measured after 2 hrs by ELISA", "format": "functional", "settings": "C57BL/6, Liver"}, "[9]": {"assay": "In-vivo inhibition of 11beta-HSD1 activity in C57BL/6 mouse epididymal fat assessed as reduction in cortisone to-cortisol conversion at 10 mg/kg, po measured after 6 hrs by ELISA", "format": "functional", "settings": "C57BL/6, Epididymal fat pad", "method_in_brief": "(§2)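 Male C57BL/6 mice dosed orally once at 3, 10 or 30 mg/kg in sterile water containing 0.5% methylcellulose and 1% Tween80, then sacrificed at 2 or 6 h. Liver and epididymal fat pads incubated ex vivo in culture medium containing cortisone. Cortisol formed was measured by ELISA and reported as % inhibition versus vehicle.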"}, "[10]": {"assay": "AUC in mouse at 5 mg/kg, po", "format": "ADME, organism-based", "design": "dose 5 mg/kg", "settings": "in vivo"}, "[11]": {"molecular_target": "T1, Glucocorticoid receptor (Homo sapiens, UniProt P04150)", "T1 sequence (P04150 whole entry)": "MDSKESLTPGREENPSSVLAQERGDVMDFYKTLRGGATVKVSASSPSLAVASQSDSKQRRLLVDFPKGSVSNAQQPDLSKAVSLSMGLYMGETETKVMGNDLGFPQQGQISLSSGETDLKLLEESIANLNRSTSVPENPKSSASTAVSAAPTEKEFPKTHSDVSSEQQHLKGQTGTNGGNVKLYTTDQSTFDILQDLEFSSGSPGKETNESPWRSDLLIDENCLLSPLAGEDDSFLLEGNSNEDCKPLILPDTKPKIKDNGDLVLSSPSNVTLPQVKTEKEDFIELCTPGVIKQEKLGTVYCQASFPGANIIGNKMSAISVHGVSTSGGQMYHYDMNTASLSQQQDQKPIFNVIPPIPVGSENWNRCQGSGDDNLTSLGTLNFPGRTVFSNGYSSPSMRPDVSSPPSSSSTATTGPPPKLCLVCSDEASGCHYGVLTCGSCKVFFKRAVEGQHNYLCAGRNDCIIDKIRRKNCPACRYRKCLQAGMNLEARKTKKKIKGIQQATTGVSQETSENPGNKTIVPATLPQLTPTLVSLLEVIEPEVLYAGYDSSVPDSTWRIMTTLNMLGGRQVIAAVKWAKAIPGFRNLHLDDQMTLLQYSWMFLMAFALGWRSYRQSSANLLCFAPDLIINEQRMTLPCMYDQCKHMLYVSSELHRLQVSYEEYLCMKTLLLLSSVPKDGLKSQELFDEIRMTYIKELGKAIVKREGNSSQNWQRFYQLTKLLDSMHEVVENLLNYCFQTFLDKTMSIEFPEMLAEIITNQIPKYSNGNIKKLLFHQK", "assay": "Agonist activity at glucocorticoid receptor (unknown origin)"}, "[12]": {"assay": "In-vivo inhibition of 11beta-HSD1 activity in C57BL/6 mouse epididymal fat assessed as reduction in cortisone to-cortisol conversion at 3 mg/kg, po measured after 2 hrs by ELISA", "format": "functional", "settings": "C57BL/6, Epididymal fat pad", "method_in_brief": "as §2"}, "[13]": {"molecular_target": "T2, 11-beta-hydroxysteroid dehydrogenase type 2 (Homo sapiens) (UniProt P80365)", "T2 sequence (whole entry)": "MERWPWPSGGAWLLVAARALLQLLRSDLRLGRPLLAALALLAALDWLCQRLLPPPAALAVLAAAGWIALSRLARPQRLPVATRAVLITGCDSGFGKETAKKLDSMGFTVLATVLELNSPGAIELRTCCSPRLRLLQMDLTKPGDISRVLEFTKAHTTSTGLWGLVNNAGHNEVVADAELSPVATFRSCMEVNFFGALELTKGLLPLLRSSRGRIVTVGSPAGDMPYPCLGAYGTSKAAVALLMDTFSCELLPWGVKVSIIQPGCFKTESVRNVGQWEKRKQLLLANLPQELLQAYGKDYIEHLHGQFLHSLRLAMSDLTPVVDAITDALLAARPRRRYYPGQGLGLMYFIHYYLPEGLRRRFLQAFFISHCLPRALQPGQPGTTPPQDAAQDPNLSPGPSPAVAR", "assay": "Inhibition of human 11beta-HSD2 expressed in microsomes at 1 uM relative to control", "settings": "Microsome"}, "[14]": {"assay": "Drug level in mouse brain at 10 mg/kg, po measured after 2 hrs post dose", "format": "ADME, organism-based", "settings": "in vivo", "method_in_brief": "as §1"}, "[15]": {"molecular_target": "T3, 11-beta-hydroxysteroid dehydrogenase type 2 (Homo sapiens, UniProt P80365)", "T3 sequence (P80365 whole entry)": "T2 sequence (whole entry)", "assay": "Inhibition of human 11beta-HSD2 expressed in microsomes", "design": "species or system Microsome"}, "[16]": {"assay": "Clearance in rat at 1 mg/kg, iv", "format": "ADME, organism-based", "settings": "in vivo"}, "[17]": {"molecular_target": "11-beta-hydroxysteroid dehydrogenase 1 (Homo sapiens, UniProt P28845)", "sequence (P28845 whole entry)": "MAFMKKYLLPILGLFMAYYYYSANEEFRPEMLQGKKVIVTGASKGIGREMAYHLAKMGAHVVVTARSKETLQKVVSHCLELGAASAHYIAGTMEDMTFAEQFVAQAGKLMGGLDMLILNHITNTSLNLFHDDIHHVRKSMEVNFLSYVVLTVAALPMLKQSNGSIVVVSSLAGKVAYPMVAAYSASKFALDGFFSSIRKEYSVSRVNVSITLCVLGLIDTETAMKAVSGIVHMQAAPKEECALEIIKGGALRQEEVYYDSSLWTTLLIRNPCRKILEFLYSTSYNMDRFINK", "assay": "Inhibition of human 11beta-HSD1 expressed in microsomes", "design": "species or system Microsome", "method_in_brief": "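HEK293 cell lysates (microsomal fractions) overexpressing human or mouse 11β-HSD1 were incubated with cortisone, a range of inhibitor concentrations and an NADPH regenerating system in sodium phosphate buffer at 37°C for 1 h. Cortisol in the supernatant was quantified by ELISA. Percent inhibition was fitted to a sigmoidal dose-response curve to give IC50.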"}},
  "data": [
    {"smiles": "C[C@@H]1CN(c2ccc(S(C)(=O)=O)cc2F)CCN1c1nccc(C(=O)NC2C3CC4CC2CC(O)(C4)C3)n1", "note": "(some centres not stated)", "values": [
      {"measurement": "AUC", "setting": "[1]", "result": 2350, "unit": "ng·h/mL"},
      {"measurement": "Drug uptake", "setting": "[2]", "result": 31, "unit": "nmol/g"},
      {"measurement": "Tmax", "setting": "[3]", "result": 2.1, "unit": "h"},
      {"measurement": "Activity", "setting": "[4]", "result": 84.1, "unit": "mg/dL"},
      {"measurement": "Activity", "setting": "[5]", "result": 17.2, "unit": "mg/dL"},
      {"measurement": "fraction unbound", "setting": "[6]", "result": 0.01},
      {"measurement": "Ratio IC50", "setting": "[7]", "result": "> 3000"},
      {"measurement": "inhibition in vivo at 10 mg/kg", "setting": "[8]", "result": 86, "unit": "%"},
      {"measurement": "inhibition in vivo at 10 mg/kg", "setting": "[9]", "result": 93, "unit": "%"},
      {"measurement": "AUC", "setting": "[10]", "result": 11300, "unit": "ng·h/mL"},
      {"measurement": "EC50", "setting": "[11]", "result": "> 5000", "unit": "nM"},
      {"measurement": "inhibition in vivo at 3 mg/kg", "setting": "[12]", "result": 86, "unit": "%"},
      {"measurement": "inhibition", "setting": "[13]", "result": 6, "unit": "%"},
      {"measurement": "Drug uptake", "setting": "[14]", "result": 0.41, "unit": "nmol/g"},
      {"measurement": "IC50", "setting": "[15]", "result": "> 10000", "unit": "nM"},
      {"measurement": "clearance", "setting": "[16]", "result": 15.5, "unit": "mL/min/kg"},
      {"measurement": "IC50", "setting": "[17]", "result": 2.9, "unit": "nM"}
    ]}
  ]
}
